Our source for the Activity and MIC values is ChEMBL document CHEMBL1151453, “Subinhibitory concentrations of azithromycin decrease nontypeable Haemophilus influenzae biofilm formation and Diminish established biofilms” (2008).

Values after ≈ are worked out from the molar mass of the structure shown. Active and inactive are the calls of the source. The rule behind the calls is not given here.

Test [1] has as its system Haemophilus influenzae. The test is described as follows: Antimicrobial activity against nontypeable Haemophilus influenzae isolate 2019 expressing GFP isolated from patient with COPD assessed as inhibition biofilm formation at 0.25 ug/mL after 2 days. Format: functional, organism-based. The method in brief:
(§1)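 Flow cell: GFPmut3-expressing strain 2019 (kanamycin selection before inoculation) grown under a glass coverslip at 37°C. Medium was 1% BHI with NAD and hemin (1% final) in 150 mM NaCl, flowing at 0.08 ml/min, with or without antibiotic. Established-biofilm arm: no drug days 0–2, then drug days 2–4. Confocal imaging; biomass and maximal thickness by COMSTAT; n = 3.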

Test [2] concerns Haemophilus influenzae. Put plainly: Antimicrobial activity against azithromycin-resistant nontypeable Haemophilus influenzae isolate S53 assessed as inhibition of biofilm formation at 16 ug/mL after 7 hrs using crystal violet. The test is classed as functional, organism-based.
In test [3] the test system is Haemophilus influenzae. The test is described as follows: Antimicrobial activity against azithromycin-resistant nontypeable Haemophilus influenzae isolate S52 assessed as inhibition of biofilm formation at 8 ug/mL after 7 hrs using crystal violet. Format: functional, organism-based.
In test [4] the test system is Haemophilus influenzae. Put plainly: Antimicrobial activity against nontypeable Haemophilus influenzae isolate 2019 expressing GFP isolated from patient with COPD assessed as inhibition of biofilm formation at 0.25 ug/ml after 7 hrs using crystal violet. Format: functional, organism-based.
Test [5] relates to Haemophilus influenzae. The test is described as follows: Antimicrobial activity against nontypeable Haemophilus influenzae isolate 2019 expressing GFP isolated from patient with COPD assessed as decrease in maximal thickness of biofilm at 0.125 ug/mL incubated for 2 days measured after days 4 using flow cell culture. The test is classed as functional, organism-based. Summed up:
(§2)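 Flow cell: GFPmut3-expressing strain 2019 (pRSM2211, kanamycin selection before inoculation) attached under a glass coverslip. Medium: 1% BHI with NAD and hemin ([…]) in 150 mM NaCl, 0.08 ml/min flow, 37°C. Antibiotic at 0.125 μg/ml, either from inoculation or added after 2 days. Confocal imaging; biomass and maximal thickness by COMSTAT (n = 3).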

Test [6] deals with Haemophilus influenzae. Put plainly: Antimicrobial activity against nontypeable Haemophilus influenzae isolate 2019 expressing GFP isolated from patient with COPD assessed as decrease in biomass of biofilm at 0.125 ug/mL incubated for 2 days measured after day 4 using flow cell culture. Format: functional, organism-based. Summed up:
as §2

Test [7] deals with Haemophilus influenzae. The test is described as follows: Antimicrobial activity against nontypeable Haemophilus influenzae isolate 2019 expressing GFP isolated from patient with COPD assessed as maximal doubling time at 0.125 ug/mL using flow cell culture after 24 hrs. The test is classed as functional. Summed up:
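Growth curves: overnight strain 2019 culture, 1 ml diluted into 24 ml supplemented BHI (starting OD600 <0.050), antibiotic 0.03–2 μg/ml. Shaken at 37°C, OD600 read hourly. Maximal doubling time taken from the curves. Also repeated in flow-cell medium (1% supplemented BHI in 150 mM NaCl).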

Test [8] relates to Haemophilus influenzae. The test is described as follows: Antimicrobial activity against nontypeable Haemophilus influenzae isolate 2019 expressing GFP isolated from patient with COPD assessed as decrease in biofilm formation at 0.125 ug/mL treated for 4 days measured on day 2 to 4 using flow cell culture. The test is classed as functional, organism-based. Summed up:
as §2

For test [9], the system named is Haemophilus influenzae. The test is described as follows: Antimicrobial activity against nontypeable Haemophilus influenzae isolate 2019 expressing GFP isolated from patient with COPD assessed as growth inhibition at 0.125 ug/mL […]. Format: functional, organism-based.
The subject of test [10] is Haemophilus influenzae. The test is described as follows: Antimicrobial activity against azithromycin-resistant nontypeable Haemophilus influenzae isolate S43 assessed as inhibition of biofilm formation at >64 ug/mL. The test is classed as functional, organism-based. The method in brief:
(§3)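 Static-culture biofilm: mid-log-phase bacteria in BHI broth with 10 μg/ml hemin and 10 μg/ml NAD, azithromycin 0.06 to 64 μg/ml, flat-bottom polystyrene 96-well plates, 37°C. Planktonic growth read hourly as A490 over the first 7 h. Biomass at the air-liquid interface stained with crystal violet at 24 h, same wells. Representative data, n = 3.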

The test system of test [11] is Haemophilus influenzae. Put plainly: Antimicrobial activity against nontypeable Haemophilus influenzae isolate 2019 expressing GFP isolated from patient with COPD assessed as decrease biofilm formation at 0.125 ug/mL after 2 days using flow cell culture relative to control. Format: functional, organism-based. The method in brief:
as §2

Test [12] deals with Haemophilus influenzae. Put plainly: Antimicrobial activity against nontypeable Haemophilus influenzae isolate 2019 expressing GFP isolated from patient with COPD assessed as decrease in established biofilm formation at 0.125 ug/mL treated for 4 days measured on day 2 to 4 using flow cell culture. The test is classed as functional, organism-based. The method in brief: as §2

The test system of test [13] is Haemophilus influenzae. Put plainly: Antimicrobial activity against azithromycin-resistant nontypeable Haemophilus influenzae isolate S61 assessed as inhibition of biofilm formation at >64 ug/mL. Format: functional, organism-based. The method in brief: as §3
Test [14] relates to Haemophilus influenzae. The test is described as follows: Antimicrobial activity against nontypeable Haemophilus influenzae isolate 2019 expressing GFP isolated from patient with COPD assessed as viability at 0.125 ug/mL incubated for 2 days measured on day 4 using flow cell culture. The test is classed as functional, organism-based.
The subject of test [15] is Haemophilus influenzae. Put plainly: Antimicrobial activity against nontypeable Haemophilus influenzae isolate 2019 expressing GFP isolated from patient with COPD assessed as decrease in biomass of biofilm in 2 days established biofilm at 0.125 ug/mL after 4 days using flow cell culture. Format: functional, organism-based. Summed up:
as §2

The test system of test [16] is Haemophilus influenzae. Put plainly: Antimicrobial activity against azithromycin-resistant nontypeable Haemophilus influenzae isolate S44 assessed as inhibition of biofilm formation at >64 ug/mL. The test is classed as functional, organism-based. The method in brief: as §3
Test [17] has as its system Haemophilus influenzae. The test is described as follows: Antimicrobial activity against nontypeable Haemophilus influenzae isolate 2019 expressing GFP isolated from patient with COPD assessed as decrease in maximum thickness of biofilm in 2 days established biofilm at 0.125 ug/mL after 4 days using flow cell culture. Format: functional, organism-based. Summed up: as §2

The subject of test [18] is Haemophilus influenzae. Put plainly: Antimicrobial activity against nontypeable Haemophilus influenzae isolate 2019 expressing GFP isolated from patient with COPD assessed as decrease maximal thickness of biofilm at 0.125 ug/mL after 2 days using flow cell culture relative to control. Format: functional, organism-based. The method in brief: as §2
For test [19], the system named is Haemophilus influenzae. The test is described as follows: Antimicrobial activity against nontypeable Haemophilus influenzae isolate 2019 expressing GFP isolated from patient with COPD assessed as decrease biomass of biofilm at 0.125 ug/mL after 2 days using flow cell culture relative to control. Format: functional, organism-based. Summed up: as §2
In test [20] the test system is Haemophilus influenzae. The test is described as follows: Antimicrobial activity against nontypeable Haemophilus influenzae isolate 2019 expressing GFP isolated from patient with COPD by broth microdilution method. Format: functional. Summed up: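 MIC for strain 2019 carrying pRSM2211, by CLSI broth microdilution, done in a clinical microbiology laboratory.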

Test [21] concerns Haemophilus influenzae. Put plainly: Antimicrobial activity against azithromycin-resistant nontypeable Haemophilus influenzae isolate S57 assessed as inhibition of biofilm formation at 64 ug/mL after 7 hrs using crystal violet. Format: functional, organism-based.
In test [22] the test system is Haemophilus influenzae. The test is described as follows: Antimicrobial activity against nontypeable Haemophilus influenzae isolate 2019 expressing GFP isolated from patient with COPD assessed as viability at 0.125 ug/mL after 2 days using flow cell culture. Format: functional, organism-based. The method in brief:
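Flow-cell biofilms of GFP-expressing strain 2019 grown 2 days with or without 0.125 μg/ml antibiotic, then stained with propidium iodide for 15 min.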

The subject of test [23] is Haemophilus influenzae. The test is described as follows: Antimicrobial activity against azithromycin-resistant nontypeable Haemophilus influenzae isolate S34 assessed as inhibition of biofilm formation at >64 ug/mL. The test is classed as functional, organism-based. Summed up:
as §3

Test [24] deals with Haemophilus influenzae. The test is described as follows: Antimicrobial activity against nontypeable Haemophilus influenzae isolate 2019 expressing GFP isolated from patient with COPD assessed as decrease in biomass of 2 days established biofilm measured on day 4 using flow cell culture. Format: functional, organism-based. The method in brief:
as §1

Test [25] relates to Haemophilus influenzae. The test is described as follows: Antimicrobial activity against nontypeable Haemophilus influenzae isolate 2019 expressing GFP isolated from patient with COPD assessed as decrease in maximal thickness of biofilm at 16 ug/mL after 2 days. The test is classed as functional, organism-based. The method in brief: as §1
For test [26], the system named is Haemophilus influenzae. The test is described as follows: Antimicrobial activity against nontypeable Haemophilus influenzae isolate 2019 expressing GFP isolated from patient with COPD assessed as decrease in biomass of biofilm at 0.25 ug/mL after 2 days. The test is classed as functional, organism-based. Summed up:
as §1

For test [27], the system named is Haemophilus influenzae. Put plainly: Antimicrobial activity against nontypeable Haemophilus influenzae isolate 2019 expressing GFP isolated from patient with COPD by […] assay. The test is classed as functional, organism-based. The method in brief:
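MIC for strain 2019 carrying pRSM2211 determined by CLSI broth microdilution and Etest, performed by a hospital clinical microbiology laboratory.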

Test [28] relates to Haemophilus influenzae. The test is described as follows: Antimicrobial activity against nontypeable Haemophilus influenzae isolate 2019 expressing GFP isolated from patient with COPD assessed as decrease in maximal thickness of biofilm at 0.25 ug/mL after 2 days. The test is classed as functional, organism-based. Summed up:
as §1

Test [29] has as its system Haemophilus influenzae. The test is described as follows: Antimicrobial activity against nontypeable Haemophilus influenzae isolate 2019 expressing GFP isolated from patient with COPD assessed as maximal doubling time at 0.25 ug/mL using flow cell culture after 24 hrs. Format: functional, organism-based.
The test system of test [30] is Haemophilus influenzae. Put plainly: Antimicrobial activity against nontypeable Haemophilus influenzae isolate 2019 expressing GFP isolated from patient with COPD assessed as decrease in biomass of biofilm at 0.25 ug/mL after 4 days. Format: functional, organism-based. The method in brief:
as §1

Test [31] concerns Haemophilus influenzae. The test is described as follows: Antimicrobial activity against nontypeable Haemophilus influenzae isolate 2019 expressing GFP isolated from patient with COPD assessed as decrease in biomass of biofilm at 16 ug/mL after 2 days. The test is classed as functional, organism-based. Summed up: as §1
Test [32] concerns Haemophilus influenzae. The test is described as follows: Antimicrobial activity against nontypeable Haemophilus influenzae isolate 2019 expressing GFP isolated from patient with COPD assessed as growth inhibition at 0.25 ug/mL using static culture after 24 hrs. Format: functional, organism-based.
In test [33] the test system is Haemophilus influenzae. Put plainly: Antimicrobial activity against nontypeable Haemophilus influenzae isolate 2019 expressing GFP isolated from patient with COPD assessed as decrease in maximal thickness of biofilm at 0.25 ug/mL after 4 days. Format: functional, organism-based. The method in brief: as §1
Test [34] relates to Haemophilus influenzae. Put plainly: Antimicrobial activity against nontypeable Haemophilus influenzae isolate 2019 expressing GFP isolated from patient with COPD assessed as decrease in biofilm formation at 8 ug/mL after 2 days. Format: functional, organism-based. Summed up:
as §1

Turning to `CC[C@H]1OC(=O)[C@H](C)[C@@H](O[C@H]2C[C@@](C)(OC)[C@@H](O)[C@H](C)O2)[C@H](C)[C@@H](O[C@@H]2O[C@H](C)C[C@H](N(C)C)[C@H]2O)[C@](C)(O)C[C@@H](C)C(=O)[C@H](C)[C@@H](O)[C@]1(C)O`, in test [1], the result was inactive.
For `CC[C@H]1OC(=O)[C@H](C)[C@@H](O[C@H]2C[C@@](C)(OC)[C@@H](O)[C@H](C)O2)[C@H](C)[C@@H](O[C@@H]2O[C@H](C)C[C@H](N(C)C)[C@H]2O)[C@](C)(O)C[C@@H](C)CN(C)[C@H](C)[C@@H](O)[C@]1(C)O` [AZITHROMYCIN], the result in test [2], in [3], in test [4], in test [8], in [10] and in test [11] was Active. Also, the result in test [12], in [13], in [15], in test [16], in [17] and in [18] was Active. In addition, the result in test [19], in test [21] and in [23] was Active. Further, the result in test [5], in [6], in test [9], in test [14] and in [22] was inactive. Also, the Activity in [7] is on record as 44 min. In addition, the MIC in test [20] worked out at 0.5 mg/L (≈ 0.668 µM).
Regarding GENTAMICIN, the Activity result in test [24] is “Dose-dependent effect”; in test [29], 51 min. Further, the outcome in test [25], in test [31], in test [1], in test [32] and in [34] was Active. The result in test [26], in test [28], in test [30] and in [33] was inactive. In test [27], this molecule gave an MIC of 2 mg/L.
